How the values were obtained:
Mus musculus [1] = assay: The in vivo tissue distribution of mouse blood with Propranolol preadministration in 120 min, value was fractional dose per fractional body weight of the organ; assay type: ADME, organism-based; settings: 2 h
Method in brief: (§1)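 Male CF-1 mice (25–30 g) anaesthetised with 2 mg sodium pentobarbital ip; blocked group given 0.1 mL of […] propranolol iv via tail vein (200 μg, 6.6 mg/kg), tracer 30 min later. 0.1 mL of 1–2 mCi/mL [18F]-labelled enantiomer iv via tail vein; killed by cervical dislocation, organs weighed and counted against weighed standards. %ID/g × body weight/100 gives unitless uptake; five mice per point (heart, blood, lung, kidney, liver, bone); mean ± SD.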

Mus musculus [2] = assay: The in vivo tissue distribution of mouse bone with Propranolol preadministration in 90 min, value was fractional dose per fractional body weight of the organ; assay type: ADME, organism-based, Bone element; settings: 1.5 h; method in brief: as §1
Mus musculus [3] = assay: The in vivo tissue distribution of mouse liver with Propranolol preadministration in 120 min, value was fractional dose per fractional body weight of the organ; assay type: ADME, organism-based; settings: 2 h
Method in brief: (§2)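 Male CF-1 mice (25–30 g), anesthetised with 2 mg sodium pentobarbital ip 30 min before tracer. Where blocked, propranolol iv via tail vein (0.1 mL of […]; […]) about 30 min before tracer. Tracer given by tail vein, 0.1 mL at 1–2 mCi/mL. Mice killed by cervical dislocation at set times, organs weighed and counted. %ID/g × body weight/100 gives unitless uptake. Heart, brain, blood, lung, kidney, liver and bone n=5; average ± SD.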

Mus musculus [4] = assay: The in vivo tissue distribution of mouse liver without Propranolol preadministration in 20 min, value was fractional dose per fractional body weight of the organ
Mus musculus [5] = assay: The in vivo tissue distribution of mouse kidney with Propranolol administration after 120 min, value was fractional dose per fractional body weight of the organ; assay type: ADME, organism-based; settings: 2 h; method in brief: as §2
Mus musculus [6] = assay: The in vivo tissue distribution of mouse blood with Propranolol administration after 90 min, value was fractional dose per fractional body weight of the organ; assay type: ADME, organism-based; settings: 1.5 h; method in brief: as §1
Mus musculus [7] = assay: The in vivo tissue distribution of mouse bone without Propranolol preadministration in 10 min, value was fractional dose per fractional body weight of the organ
Mus musculus [8] = assay: The in vivo tissue distribution of mouse lung without Propranolol preadministration in 120 min, value was fractional dose per fractional body weight of the organ; settings: 2 h
Mus musculus [9] = assay: The in vivo tissue distribution of mouse lung with Propranolol administration after 60 min, value was fractional dose per fractional body weight of the organ; assay type: ADME, organism-based; settings: 1 h; method in brief: as §2
Mus musculus [10] = assay: The in vivo tissue distribution of mouse heart with Propranolol administration after 180 min, value was fractional dose per fractional body weight of the organ; assay type: ADME, organism-based; settings: 3 h
Method in brief: (§3)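 Male CF-1 mice (25–30 g), given 2 mg sodium pentobarbital ip 30 min before tracer. Blocked groups received propranolol iv by tail vein, 0.1 mL of 1 mg/mL. About 30 min later, 0.1 mL of [18F]tracer (1–2 mCi/mL) was injected by tail vein. Mice were killed by cervical dislocation at set times, and organs were weighed and counted. Uptake is %ID/g × body weight/100, average ± SD; n=5 for heart, brain, blood, lung, kidney, liver and bone.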

Mus musculus [11] = assay: The in vivo tissue distribution of mouse heart without Propranolol preadministration in 90 min, value was fractional dose per fractional body weight of the organ; settings: 1.5 h
Mus musculus [12] = assay: The in vivo tissue distribution of mouse lung without Propranolol preadministration in 40 min, value was fractional dose per fractional body weight of the organ
Mus musculus [13] = assay: The in vivo tissue distribution of mouse bone with Propranolol preadministration in 20 min, value was fractional dose per fractional body weight of the organ; assay type: ADME, organism-based, Bone element; method in brief: as §2
Mus musculus [14] = assay: The in vivo tissue distribution of mouse bone with Propranolol preadministration in 40 min, value was fractional dose per fractional body weight of the organ; assay type: ADME, organism-based, Bone element; method in brief: as §2
Mus musculus [15] = assay: The in vivo tissue distribution of mouse lung without Propranolol preadministration in 60 min, value was fractional dose per fractional body weight of the organ; settings: 1 h
Mus musculus [16] = assay: The in vivo tissue distribution of mouse liver without Propranolol preadministration in 60 min, value was fractional dose per fractional body weight of the organ; settings: 1 h
[17] = The in vivo tissue distribution of mouse kidney without Propranolol preadministration in 180 min, value was fractional dose per fractional body weight of the organ; settings: 3 h
Mus musculus [18] = assay: The in vivo tissue distribution of mouse kidney without Propranolol preadministration in 60 min, value was fractional dose per fractional body weight of the organ; settings: 1 h
Mus musculus [19] = assay: The in vivo tissue distribution of mouse kidney without Propranolol preadministration in 90 min, value was fractional dose per fractional body weight of the organ; settings: 1.5 h
Mus musculus [20] = assay: The in vivo tissue distribution of mouse liver with Propranolol administration after 20 min, value was fractional dose per fractional body weight of the organ; assay type: ADME, organism-based; method in brief: as §3
Mus musculus [21] = assay: The in vivo tissue distribution of mouse blood without Propranolol preadministration in 90 min, value was fractional dose per fractional body weight of the organ; settings: 1.5 h
Mus musculus [22] = assay: The in vivo tissue distribution of mouse lung without Propranolol preadministration in 10 min, value was fractional dose per fractional body weight of the organ
Mus musculus [23] = assay: The in vivo tissue distribution of mouse brain with Propranolol administration after 90 min, value was fractional dose per fractional body weight of the organ; assay type: ADME, organism-based; settings: 1.5 h; method in brief: as §2
Mus musculus [24] = assay: The in vivo tissue distribution of mouse bone with Propranolol administration after 120 min, value was fractional dose per fractional body weight of the organ; assay type: ADME, organism-based, Bone element; settings: 2 h; method in brief: as §3
Mus musculus [25] = assay: The in vivo tissue distribution of mouse blood without Propranolol preadministration in 180 min, value was fractional dose per fractional body weight of the organ; settings: 3 h
Mus musculus [26] = assay: The in vivo tissue distribution of mouse kidney with Propranolol administration after 20 min, value was fractional dose per fractional body weight of the organ; assay type: ADME, organism-based; method in brief: as §3
Mus musculus [27] = assay: The in vivo tissue distribution of mouse bone with Propranolol administration after 90 min, value was fractional dose per fractional body weight of the organ; assay type: ADME, organism-based, Bone element; settings: 1.5 h; method in brief: as §2
Mus musculus [28] = assay: The in vivo tissue distribution of mouse lung with Propranolol administration after 180 min, value was fractional dose per fractional body weight of the organ; assay type: ADME, organism-based; settings: 3 h; method in brief: as §2
Mus musculus [29] = assay: The in vivo tissue distribution of mouse blood with Propranolol administration after 40 min, value was fractional dose per fractional body weight of the organ; assay type: ADME, organism-based; method in brief: as §2
Mus musculus [30] = assay: The in vivo tissue distribution of mouse lung with Propranolol administration after 20 min, value was fractional dose per fractional body weight of the organ; assay type: ADME, organism-based; method in brief: as §3
Mus musculus [31] = assay: The in vivo tissue distribution of mouse lung without Propranolol preadministration in 180 min, value was fractional dose per fractional body weight of the organ; settings: 3 h
Mus musculus [32] = assay: The in vivo tissue distribution of mouse kidney without Propranolol preadministration in 10 min, value was fractional dose per fractional body weight of the organ

SMILES | Dose/organ (Mus musculus [1]) | Dose/organ (Mus musculus [2]) | Dose/organ (Mus musculus [3]) | Dose/organ (Mus musculus [4]) | Dose/organ (Mus musculus [5]) | Dose/organ (Mus musculus [6]) | Dose/organ (Mus musculus [7]) | Dose/organ (Mus musculus [8]) | Dose/organ (Mus musculus [9]) | Dose/organ (Mus musculus [10]) | Dose/organ (Mus musculus [11]) | Dose/organ (Mus musculus [12]) | Dose/organ (Mus musculus [13]) | Dose/organ (Mus musculus [14]) | Dose/organ (Mus musculus [15]) | Dose/organ (Mus musculus [16]) | Dose/organ [17] | Dose/organ (Mus musculus [18]) | Dose/organ (Mus musculus [19]) | Dose/organ (Mus musculus [20]) | other results
CC(C[18F])NC[C@H](O)COc1cccc2[nH]c3ccccc3c12 (some centres undefined) | 0.52 | 1.13 | 0.96 | 2.54 | 0.38 | 0.34 | 0.65 | 4.82 | 1.1 | 0.15 | 0.61 | 6.16 | 0.65 | 0.71 | 5.34 | 1.32 | 0.71 | 1.39 | 1.33 | 1.85 | Dose/organ (Mus musculus [21]): 0.66; Dose/organ (Mus musculus [22]): 6.4; Dose/organ (Mus musculus [23]): 0.38; Dose/organ (Mus musculus [24]): 1.42; Dose/organ (Mus musculus [25]): 0.43; Dose/organ (Mus musculus [26]): 2.19; Dose/organ (Mus musculus [27]): 0.72; Dose/organ (Mus musculus [28]): 0.72; Dose/organ (Mus musculus [29]): 0.35; Dose/organ (Mus musculus [30]): 3.26; Dose/organ (Mus musculus [31]): 4.8; Dose/organ (Mus musculus [32]): 4.18
CC(C[18F])NC[C@@H](O)COc1cccc2[nH]c3ccccc3c12 (some centres undefined) | 0.24 | 1 | 0.94 | 4 | 0.63 | 0.47 | 0.67 | 1.29 | 1.23 | 0.1 | 0.46 | 3.29 | 0.93 | 0.95 | 2.39 | 2.56 | 0.67 | 2.63 | 1.5 | 3 | Dose/organ (Mus musculus [21]): 0.43; Dose/organ (Mus musculus [22]): 8.13; Dose/organ (Mus musculus [23]): 0.42; Dose/organ (Mus musculus [24]): 1.98; Dose/organ (Mus musculus [25]): 0.17; Dose/organ (Mus musculus [26]): 4.43; Dose/organ (Mus musculus [27]): 1.57; Dose/organ (Mus musculus [28]): 0.26; Dose/organ (Mus musculus [29]): 0.57; Dose/organ (Mus musculus [30]): 3.87; Dose/organ (Mus musculus [31]): 0.84; Dose/organ (Mus musculus [32]): 4.6
